ChEMBL document CHEMBL3877250, “Design, synthesis, and biological evaluation of (2E)-(2-oxo-1, 2-dihydro-3H-indol-3-ylidene)acetate derivatives as anti-proliferative agents through ROS-induced cell apoptosis” (Eur J Med Chem, 2016)

Assays:
[1] = Cytotoxicity against human HL60 cells after 72 hrs by CCK-8 assay; assay type: functional, cell-based; details: HL-60, 72 h
How it was run: (§1)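 Cells kept in RPMI 1640 with 10% heat-inactivated fetal calf serum and 1% streptomycin/penicillin at 37 °C, 5% CO2. After compound exposure, CCK-8 was added and cells were incubated 4 h at 37 °C, then absorbance was read at 450 nm. Viability is relative to untreated cells (100%). IC50 comes from nonlinear regression, mean of three separate determinations. Single-concentration screen at 20 µM.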

[2] = Cytotoxicity against human L02 cells after 72 hrs by CCK-8 assay; assay type: toxicity, cell-based; how it was run: as §1
[3] = Cytotoxicity against human SK-BR-3 cells assessed as growth inhibition at 20 uM after 72 hrs by CCK-8 assay; assay type: functional; details: SK-BR-3, 72 h, read-out: GI; how it was run: as §1
[4] = Cytotoxicity against human MDA-MB-231 cells assessed as growth inhibition at 20 uM after 72 hrs by CCK-8 assay; assay type: functional; details: MDA-MB-231, 72 h, read-out: GI; how it was run: as §1
[5] = Cytotoxicity against human HCT116 cells assessed as growth inhibition at 20 uM after 72 hrs by CCK-8 assay; assay type: functional; details: HCT-116, 72 h, read-out: GI; how it was run: as §1
[6] = Cytotoxicity against human SW480 cells assessed as growth inhibition at 20 uM after 72 hrs by CCK-8 assay; assay type: functional; details: SW480, 72 h, read-out: GI; how it was run: as §1
[7] = Cytotoxicity against human OVCAR3 cells assessed as growth inhibition at 20 uM after 72 hrs by CCK-8 assay; assay type: functional; details: OVCAR-3, 72 h, read-out: GI; how it was run: as §1
[8] = Cytotoxicity against human HL60 cells assessed as growth inhibition at 20 uM after 72 hrs by CCK-8 assay; assay type: functional; details: HL-60, 72 h, read-out: GI; how it was run: as §1
[9] = Cytotoxicity against human Saos2 cells assessed as growth inhibition at 20 uM after 72 hrs by CCK-8 assay; assay type: functional; details: SAOS-2, 72 h, read-out: GI; how it was run: as §1
[10] = Antitumor activity against human HepG2 cells assessed as growth inhibition at 20 uM after 72 hrs by CCK-8 assay; assay type: functional; details: HepG2, 72 h, read-out: GI; how it was run: as §1
[11] = Cytotoxicity against human L02 cells assessed as growth inhibition at 20 uM after 72 hrs by CCK-8 assay; assay type: toxicity, cell-based; details: read-out: GI; how it was run: as §1
[12] = Cytotoxicity against human L02 cells; assay type: toxicity, cell-based

| Compound | IC50 [1] [µM] | IC50 at 72 h [2] [µM] | inhibition of growth at 20 µM [3] [%] | inhibition of growth at 20 µM [4] [%] | inhibition of growth at 20 µM [5] [%] | inhibition of growth at 20 µM [6] [%] | inhibition of growth at 20 µM [7] [%] | inhibition of growth at 20 µM [8] [%] | inhibition of growth at 20 µM [9] [%] | inhibition of growth at 20 µM [10] [%] | inhibition at 72 h, 20 µM [11] [%] | IC50 [12] [µM] |
| --- | --- | --- | --- | --- | --- | --- | --- | --- | --- | --- | --- | --- |
| CNC(=O)/C=C1/C(=O)N(C)c2ccccc21 | 10.7 | 19.1 | – | – | – | – | – | – | – | – | – | – |
| CC(C)(C)OC(=O)/C=C1/C(=O)Nc2c(Cl)cccc21 | 6.12 | 4.8 | 88.2 | 87.4 | 89.5 | 78 | 59.3 | 93.7 | 82.4 | 88.1 | 64 | – |
| Cc1ccc2c(c1)/C(=C\C(=O)OC(C)(C)C)C(=O)N2 | 5 | 2.68 | 88 | 87.8 | 89.4 | 79 | 59.5 | 94.6 | 83.7 | 90.3 | 63.9 | – |
| CC(=O)O[C@H]1C(=O)[C@@]2(C)[C@H]([C@H](OC(=O)c3ccccc3)[C@]3(O)C[C@H](OC(=O)[C@H](O)[C@@H](NC(=O)c4ccccc4)c4ccccc4)C(C)=C1C3(C)C)[C@]1(OC(C)=O)CO[C@@H]1C[C@@H]2O [PACLITAXEL] | – | – | 72.1 | 85.1 | 88.9 | 76.4 | 58.5 | 71 | 77.4 | 89.4 | 61.5 | – |
| COC(=O)CC1C(=O)Nc2ccccc21 (stereo not drawn) | 114 | > 100 | – | – | – | – | – | – | – | – | – | – |
| CN1C(=O)/C(=C/C(=O)Oc2ccc3ccccc3c2)c2ccccc21 | 23.8 | 46.6 | – | – | – | – | – | – | – | – | – | – |
| COc1ccc2c(c1)/C(=C\C(=O)OC(C)(C)C)C(=O)N2 | 6.19 | 3.82 | 87.7 | 87.6 | 89.6 | 78.7 | 59 | 94.2 | 82 | 90.1 | 63.7 | – |
| Cc1c(Cl)ccc2c1NC(=O)/C2=C/C(=O)OC(C)(C)C | 3.64 | 6.26 | 87.9 | 87.3 | 89.9 | 77.2 | 57.4 | 82.9 | 82.6 | 69.7 | 64.3 | – |
| COc1ccc2c(c1)NC(=O)/C2=C/C(=O)OC(C)(C)C | 9.15 | 4.34 | 87 | 87.1 | 89.5 | 78.8 | 57.9 | 91.6 | 83.2 | 88.3 | 63.6 | – |
| CC(C)(C)OC(=O)CC1C(=O)Nc2ccccc21 (stereo not drawn) | > 100 | > 100 | 22.6 | 3.7 | 1.7 | 8.8 | 6.4 | 0.5 | 1.5 | 1.2 | 0.1 | – |
| COC(=O)/C=C1/C(=O)Nc2ccccc21 | 4.18 | 7.05 | 86.7 | 86.8 | 87 | 78.1 | 54.4 | 81.5 | 78.6 | 88 | 61.5 | – |
| CC(C)(C)OC(=O)/C=C1/C(=O)N(Cc2ccccc2)c2ccccc21 | 13.8 | 5.03 | 88 | 87.1 | 87.9 | 78.4 | 58.9 | 91.7 | 82.1 | 88 | 62 | – |
| CCN(CC)CCNC(=O)c1c(C)[nH]c(/C=C2\C(=O)Nc3ccc(F)cc32)c1C [SUNITINIB] | 4.95 | 4.62 | – | – | – | – | – | – | – | – | – | – |
| COc1cccc2c1NC(=O)/C2=C/C(=O)OC(C)(C)C | 9.68 | – | 87.7 | 86.7 | 87.6 | 77.8 | 57.1 | 84.2 | 81.1 | 87.3 | 61.6 | – |
| CN1C(=O)C(CC(=O)OC(C)(C)C)c2ccccc21 (stereo not drawn) | 93.1 | > 100 | – | – | – | – | – | – | – | – | – | – |
| CC(C)c1ccc2c(c1)/C(=C\C(=O)OC(C)(C)C)C(=O)N2 | 5.29 | 3.36 | 88.5 | 87.7 | 89.4 | 78.5 | 59.7 | 94.4 | 82.8 | 90.5 | 63.8 | – |
| CC(C)(C)OC(=O)CC1C(=O)Nc2ccc(Cl)cc21 (stereo not drawn) | 81.1 | – | – | – | – | – | – | – | – | – | – | – |
| COc1ccc(OC(=O)/C=C2/C(=O)N(C)c3ccccc32)cc1 | 10.6 | 23.5 | – | – | – | – | – | – | – | – | – | – |
| CCOC(=O)/C=C1/C(=O)Nc2ccccc21 | 4.83 | 4.23 | 85.5 | 86.9 | 89.3 | 78.3 | 57.3 | 77.7 | 81.4 | 90.2 | 63.9 | – |
| CN1C(=O)/C(=C/C(=O)O)c2ccccc21 | 83.7 | – | – | – | – | – | – | – | – | – | – | – |
| CN1C(=O)/C(=C/C(=O)Oc2ccccc2)c2ccccc21 | 10.2 | 22.7 | – | – | – | – | – | – | – | – | – | – |
| CC(C)(C)OC(=O)/C=C1/C(=O)Nc2ccc(OC(F)(F)F)cc21 | 4.48 | 4.04 | 88.1 | 86.9 | 87.7 | 77.8 | 59 | 95.9 | 80.1 | 88.4 | 61.3 | – |
| CN1C(=O)/C(=C/C(=O)OC(C)(C)C)c2ccccc21 | 2.76 | 4.32 | 87.6 | 86.6 | 87.5 | 77.8 | 57.1 | 94.7 | 81.9 | 88.4 | 61.4 | 12.2 |
| CCCCc1ccc2c(c1)/C(=C\C(=O)OC(C)(C)C)C(=O)N2 | 6.19 | 4.4 | 87.8 | 87.7 | 89 | 78.3 | 60.2 | 94.7 | 84.2 | 90.3 | 63.7 | – |
| O=C(O)/C=C1/C(=O)Nc2ccccc21 | > 100 | > 100 | 17.9 | 1 | -0.7 | 6.4 | 13.4 | 0.9 | 8.9 | 3 | 3.3 | – |
| CN1C(=O)/C(=C/C(=O)Oc2ccc(Cl)cc2)c2ccccc21 | 12.2 | – | – | – | – | – | – | – | – | – | – | – |
| CC(C)(C)OC(=O)/C=C1/C(=O)Nc2ccc([N+](=O)[O-])cc21 | 9.86 | 3.82 | 87.9 | 86.9 | 88.1 | 77.9 | 55.6 | 86.6 | 82.8 | 88.2 | 62 | – |
| CCOC(=O)/C=C1\C(=O)Nc2ccccc21 | > 100 | – | – | – | – | – | – | – | – | – | – | – |
